From publication PMC5976445 (Journal of inorganic biochemistry, 2018) come the findings set out here.

Where two headings read alike, the source gives them in different places.

For assay [1], the target named is CYP101D1 (UniProt Q2GB12). The assay is described as follows: ITC. A general note: Isothermal titration calorimetry measures the heat released or taken up as one component is titrated into another.
Assay [2] addresses CYP101D1 (UniProt Q2GB12). Description: ITC. The source holds these as a separate data set.
The target of assay [3] is CYP101D1 (UniProt Q2GB12). The assay is described as follows: ITC. This is another data set of the same source.
Assay [4] has as its target CYP101D1 (UniProt Q2GB12). Description: ITC. This is another data set of the same source.
Assay [5] deals with T1, CYP101D1 (Novosphingobium aromaticivorans, UniProt Q2GB12).
T1 sequence (Q2GB12 1-421): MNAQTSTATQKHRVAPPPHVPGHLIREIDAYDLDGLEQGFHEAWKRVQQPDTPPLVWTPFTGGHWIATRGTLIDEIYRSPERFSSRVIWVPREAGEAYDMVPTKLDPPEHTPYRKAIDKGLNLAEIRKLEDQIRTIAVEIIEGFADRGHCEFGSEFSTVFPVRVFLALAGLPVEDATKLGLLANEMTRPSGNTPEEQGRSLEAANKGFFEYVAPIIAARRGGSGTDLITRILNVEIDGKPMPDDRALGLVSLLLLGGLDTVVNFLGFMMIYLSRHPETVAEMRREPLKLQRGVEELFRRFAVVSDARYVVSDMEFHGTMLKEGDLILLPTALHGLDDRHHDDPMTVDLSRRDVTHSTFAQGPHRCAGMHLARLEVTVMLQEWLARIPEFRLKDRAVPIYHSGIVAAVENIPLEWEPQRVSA
The assay is described as follows: isothermal titration calorimetry. In kind it is binding. In outline: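 CYP101D1, expressed His-tagged in E. coli BL21(DE3), Ni-IMAC purified, thrombin-cleaved and gel-filtered. ITC at 25°C in 50 mM potassium phosphate without reducing agents. Either 600 μM–1 mM test compound was titrated into 40–50 μM CYP101D1, or 2 mM redox partner into 50 μM CYP101D1 (±1 mM camphor). 18 × 2 μL injections, 150 s apart, 750 rpm. Corrected for dilution enthalpy. 3–5 runs.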

Take Arx (natural protein): the dissociation constant (Kd) turned out to be 94.8 µM in assay [1], 97.7 µM in assay [2], 41.1 µM in assay [3] and 43.3 µM in assay [4]. Further, the dH in assay [1] is -18.2 kcal/mol; in assay [3], -12.1 kcal/mol.
The molecule `CC1(C)[C@@H]2CC[C@@]1(C)C(=O)C2` [D-camphor] registered a Kd in assay [5] of 14.9 µM.

The Kd is the free concentration of one partner at which half of the binding sites on the other are occupied at equilibrium, for simple one-to-one binding. Low values mean higher affinity, high ones lower affinity.
